Compound activity from PubChem BioAssay.
E coli WT exp: E. coli BW25113 growth inhibition, expanded screen; growth inhibition, % at 100 µM; 98,000 compounds, 0.15% hits; OD600 absorbance; AID 710;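 active means growth inhibition above about 50% at one test dose, limit read from the data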;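 further: growth measured after 20 h incubation at 37 °C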
HUVEC prolif 384: inhibitors of human endothelial cell proliferation; HUVEC proliferation, CellTiter-Glo luminescence, 72 h; active compounds read low; viability, % at 10 µM (by protocol); 86,000 compounds, 1.1% hits;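 active means viability at or below 30%; inactive means viability above 30%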;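 further: 100% = median luminescence of DMSO-only cell control wells on each plate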
H69AR inhibit: growth inhibitors of human H69AR lung tumor cells | H69AR lung tumor viability, ATP luminescence, 72 h; active compounds read low | viability, % at 10 µM | 85,000 compounds, 6% hits;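 active means viability at or below 40%; inactive means viability above 40%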;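 further: multidrug resistant small cell line overexpressing MRP-1 efflux transporter; 100% = mean luminescence of untreated control wells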
Jurkat tox 60K: cytotoxicity toward Jurkat cells; 56,000 compounds, 1.2% hits; Jurkat E6.1 viability, ATP luminescence, 48 h; inhibition, % at 4 µM;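 active means inhibition above the mean inhibition of all tested compounds plus 3 SD, cut at about 28% in these data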
Fibroblast inh: blocks proliferation of human lung fibroblasts; LL 47 human lung fibroblast viability, ATP luminescence; active compounds read low; viability, % at 10 µM; 85,000 compounds, 1.1% hits; AID 719;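 active means viability at or below 50% in the single dose screen; inactive means viability above 50%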;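 further: compound exposure lasted 72 h before the ATP readout; 100% = median luminescence of untreated cell-only wells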
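Benchmarks: Cell-only wells, no compound | Test system: LL 47 human lung fibroblasts, passage 12 or lower | Input: 1,150 cells/well | Measured by: CellTiter-Glo luminescence measuring cellular ATP | Medium: IMEM, 15% FBS supplement | Schedule: Overnight attachment after seeding, then 72 h compound exposure at 37 °C | Doses: Compound addition at 0.1% DMSO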
Ecoli tolC: growth inhibitors of E. coli BW25113 tolC mutant. 65,000 compounds, 2.2% hits. OD615. AID 573. growth inhibition, % at 10 µM (by protocol);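 active means growth inhibition at or above a cutoff equal to the mean over every tested compound plus 3 SD, cut at about 60% in these data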;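 further: growth measured after 20 h incubation at 37 °C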
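System: E. coli ΔtolC::kan strain BW25113; Buffer or medium: LB broth supplemented with 50 µg/mL kanamycin; Compound: 10 µM final, single dose; Incubation: bacterial growth with compound for 20 h at 37 °C; Signal: A615 absorbance measurement; Evaluation: growth inhibition in percent.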
Numbers without * were called inactive; . = no result shown. Most compounds without a hit are left out; they make up all but 6.4% or so of the library.

SMILES	E coli WT exp	HUVEC prolif 384	H69AR inhibit	Jurkat tox 60K	Fibroblast inh	Ecoli tolC
O=C(Cc1cccc2ccccc12)N/N=C/c1ccc(OC(=O)/C=C/c2ccco2)cc1	.	78	24*	.	94	.
O=S(=O)(c1ccc2c(c1)OCCO2)N1CCN(c2nc3ccccc3s2)CC1	-3	.	.	12	.	7
CC1CCN(c2cc(=O)n(C3CCCCC3)c(=O)[nH]2)CC1	-6	99	70	.	87	.
COc1ccc(NC(=O)N(Cc2ccc3c(c2)OCO3)C2CC(=O)N(c3ccc(OC)cc3)C2=O)cc1 (configuration not stated)	-9	88	40*	.	97	.
Cc1cccc(N2CCN(C(=O)COc3cc(=O)n(C)c4ccccc34)CC2)c1C	5	82	78	5	98	21
O=C(CCSc1nc(-c2ccco2)cc(C(F)(F)F)n1)NCCc1ccccc1	-2	98	55	-1	97	22
C/C(Cl)=C/Cn1c(N2CCCC2)nc2c1c(=O)n(C)c(=O)n2C	-11	92	33*	-1	86	-5
CC(=O)c1ccccc1Oc1nc(CN2CCOCC2)nc2scc(-c3cccs3)c12	-18	75	30*	6	.	11
C=CCSc1n[nH]c(-c2ccc(OCCC)cc2)n1	21	97	81	-5	93	33
Cn1c(N2CCN(C(=O)Nc3ccc(C(F)(F)F)cc3)CC2)nc2ccccc21	-17	104	81	6	97	6
C=CCn1c(SC(C)C(=O)NCc2ccc3c(c2)OCO3)nc2scc(-c3ccccc3)c2c1=O (configuration not stated)	-19	74	34*	.	94	.
O=C(CN1C(=O)COc2ccccc21)N1CCc2ccccc2C1	.	84	108	.	3.1*	.
CN1CCN(c2nc(C#N)cc(-c3ccccc3)n2)CC1	-2	94	85	.	98	.
CCOc1ccc2cc(C#N)c(SCC(=O)N3CCC(C)CC3)nc2c1	-14	48	23*	-4	79	14
Cn1c(SCC(=O)Nc2cc(=O)n(C)c(=O)n2C)nnc1C12CC3CC(CC(C3)C1)C2	.	106	90	-3	102	0
COC(=O)c1ccc(CSc2ccc3nnc(-c4ccc(OC)c(OC)c4)n3n2)o1	.	87	66	3	94	18
CC(C)(C)C(=O)/C(C#N)=c1\s/c(=C\c2ccncc2)c(=O)n1CCCN1CCOCC1	.	1.8*	74	-6	.	-8
Cc1onc(-c2ccccc2)c1C(=O)Nc1nnc(COc2ccc(Cl)cc2)s1	-6	74	88	6	94	80*
c1ccc(CC2CCN(Cc3nc(-c4ccccc4)no3)CC2)cc1	2	112	94	-3	96	70*
Fc1ccccc1CSc1nnc(-c2cnccn2)n1Cc1ccco1	-8	98	74	-6	103	21
Cc1ccc(S(=O)(=O)Oc2ccc3c(c2)O/C(=C\c2cccnc2)C3=O)cc1	-5	99	25*	.	96	.
O=C(COc1ccc2ccccc2c1Br)N1CCN(c2ccccn2)CC1	-15	77	81	0	104	93*
COc1ccc(C(=O)Nc2nc(-c3cccs3)cs2)cc1	-3	64	89	4	91	98*
Cc1nnc(C)n1/N=C/c1cc(Br)cc(Br)c1O	51*	48	107	.	96	2
CCCCCCn1c(SCC(=O)c2c(N)n(C)c(=O)n(C)c2=O)nc2ccccc21	-8	50	24*	.	40*	.
SMILES	E coli WT exp	HUVEC prolif 384	H69AR inhibit	Jurkat tox 60K	Fibroblast inh	Ecoli tolC
COc1ccc(Cl)cc1-n1c(=S)sc2c(=O)[nH]c(SCC(=O)NCC3CCCO3)nc21 (configuration not stated)	6	94	96	.	95	4
COc1ccccc1C(c1nnnn1C(C)(C)C)N1CCN(Cc2ccncc2)CC1 (configuration not stated)	-5	97	75	-1	99	-8
CSCCOC(=O)C1=C(C)NC(=O)CC1c1ccccc1Cl (configuration not stated)	13	102	83	-4	102	62*
C=CCn1c(=O)/c(=C/c2ccc(C)o2)s/c1=C(/C#N)C(=O)c1ccccc1	-4	75	102	-8	98	3
O=C(Nc1ccc2oc(-c3ccccc3)nc2c1)c1cccs1	.	84	39*	.	91	.
CCOC(=O)c1nnn(-c2nonc2N)c1CN(CC)c1ccccc1	-8	105	87	.	100	.
Cn1cnnc1SC(C(=O)Nc1cc(Cl)cc(Cl)c1)c1ccccc1 (configuration not stated)	-8	70	91	.	95	.
Cc1[nH]n2c(=O)cc(-c3ccc([N+](=O)[O-])cc3)nc2c1-c1ccccc1	.	8.6*	15*	.	53	.
CCCCOc1ccccc1NC(=O)CC1Nc2ccccc2NC1=O (configuration not stated)	.	86	40*	12	98	15
Cc1cccc(N2C(=O)CSC2c2cccnc2)c1 (configuration not stated)	0	100	109	.	95	.
Cc1cc(Nc2ccccc2)n(-c2nc3ccccc3[nH]2)n1	-10	45	37*	-12	67	95*
CC1=CC(C)(C)N(C(=O)CSc2nnc(-c3ccc(C)cc3)o2)c2ccc(C)cc21	-7	96	72	.	97	.
Cc1cc(NCCN2CCOCC2)n2nc(C)c(-c3ccccc3)c2n1	-2	89	27*	6	90	-7
COC(=O)n1ccc(C(=O)Nc2ccccc2F)n1	17	88	95	0	95	-19
CCn1c(N2CCN(C(=O)C34CC5CC(CC(C5)C3)C4)CC2)nc2ccccc21	-2	102	55	6	96	65*
COc1ccc(C(C)=O)cc1CSc1nnc(-c2ccccc2O)n1-c1ccccc1	0	.	.	.	.	.
CCOC(=O)c1nnn(CC(=O)N2N=C(c3ccc(Cl)cc3)CC2c2ccccc2)c1C(=O)OCC (configuration not stated)	.	75	19*	.	68	.
COc1cc2nc(NCC3CCCO3)n3nc(-c4cccnc4)nc3c2cc1OC (configuration not stated)	-2	71	21*	4	87	16
COc1cccc(NC2c3ccccc3C(=O)N2Cc2ccco2)c1 (configuration not stated)	1	99	57	-1	90	4
CCOc1cccc(C(=O)Nc2cccc(-c3nnc(-c4ccccc4)o3)c2)c1	-17	47	15*	-3	87	23
Cc1ccc(-c2noc(CN3CCCCC3)n2)cc1	11	104	102	.	100	.
Cc1nn(CCc2nc(-c3ccco3)cs2)c2[nH]c(=O)cc(C(F)(F)F)c12	3	102	75	1	103	18
